Measurements pooled from the literature.
Read-out: metabolic stability

| SMILES | host | matrix | tested at | time | pH | quantity | result |
| --- | --- | --- | --- | --- | --- | --- | --- |
| Cc1ncc2n1-c1ccc(Cl)cc1C(c1ccccc1F)=NC2 | male CD-1 mouse | liver microsomes | 1 µM | – | – | microsomal CLint | > 250 µL/min/mg |
| C[C@H]1COCCN1c1nc(NCc2cccnc2C(F)(F)F)c2cccnc2n1 | mouse | hepatocytes | – | – | – | hepatocyte CLint | 8.9 µL/min/10⁶ cells |
| Cc1cc(Cl)c(Cl)cc1NC(=O)c1ccc(N2CCNCC2)c(C#N)c1 | CD-1 mouse | liver microsomes | 1 µM | 1 h | pH 7.4 | scaled CLint | 29 mL/min/kg |
| Cc1ccc(F)c2cc(C(=O)N[C@@H]3CCC[C@H](N4CC[C@H](N(C)S(C)(=O)=O)C4)C3)[nH]c12 | mouse | hepatocytes | 0.5 µM | 1 h | – | scaled CLint | 721 mL/min/kg |
| NC(=O)[C@@H]1CC(F)(F)CN1C(=O)c1ccc(N2CC(F)(F)C2)c(OCC2CC2)n1 | mouse | hepatocytes | – | – | – | hepatocyte CLint | 59 µL/min/10⁶ cells |
| Cc1cc(C)nc(Nc2ncc(C(=O)NCCc3c(C)[nH]c4ccccc34)cn2)c1 | mouse | liver microsomes | 1 µM | – | – | microsomal CLint | 148 µL/min/mg |
| Cc1nc([C@@](C)(CC2CC2)NC(=O)c2cc(OCC(F)(F)F)c(C3CC3)cn2)no1 | mouse | hepatocytes | – | – | – | hepatocyte CLint | 27 µL/min/10⁶ cells |
| Cc1nc2c(=O)n(C)c(=O)nc-2n(C)n1 | mouse | liver microsomes | – | – | – | microsomal CLint | < 7.4 µL/min/mg |
